Data as given in PMC3677025 (Pharmacological research : the official journal of the …, 2012).

What was measured:
EphA4 [1] = molecular target: T1, EphA4 (Mus musculus, UniProt Q03137); assay: EphA4 AP binding to immobilized KYL peptide
Outline: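 Biotinylated KYL peptide (biotin on the lysine of a C-terminal GSGSK linker) was captured on streptavidin-coated wells, with coating in borate buffer pH 8.7. Test compound (10 μM in 1% DMSO for screening; varied concentrations for confirmation) was added with ~0.35 nM mouse EphA4 ectodomain–AP from NIH3T3 supernatant in TBST. Bound AP was read at 405 nm with 1 mg/ml p-nitrophenylphosphate in SEAP buffer pH 9.8, minus AP-only background. Percent inhibition was taken relative to no-compound wells.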

EphB6 = assay: ELISA, ephrin-B2 AP binding to immobilized EphB6 Fc; conditions: read-out: IC50, inhibition of ephrin binding to EphB6
Outline: (§1)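 Eph receptor Fc fusions were immobilized at 1 μg/ml in TBST on protein A-coated wells. Diluted ephrin AP fusion supernatant from transiently transfected HEK293 cells was added for 2 h with or without test compound; for IC50 it was at approximately 0.01 nM. Bound AP was read with p-nitrophenylphosphate, minus Fc-only background. IC50 came from a variable-slope log(inhibitor)–response fit, bottom constrained to 0.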

EphB2 = assay: Ephrin-B2 Fc-induced EphB2 tyrosine phosphorylation in COS cells; type: cell-based; conditions: relative to concentrations inhibiting other Eph receptors
Outline: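 Cells were serum-starved 1–2 h and pretreated 15 min with test compound (DMSO ≤0.4% final). They were then stimulated 20 min with compound present: COS cells with 0.8 μg/mL ephrin-B2 Fc, and B16 melanoma cells with 1.5 μg/mL anti-Fc-preclustered ephrin-B2 Fc, or Fc control. Lysates were made in modified RIPA. EphB2 (COS; 7 μg antibody) or EphB4 (B16; 20 μg antibody) was immunoprecipitated, probed for phosphotyrosine, then reprobed for the receptor.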

EphA3 = assay: ELISA, ephrin-A5 AP binding to immobilized EphA3 Fc; conditions: read-out: IC50, inhibition of ephrin binding to EphA3
Outline: as §1

EphB4 = molecular target: T2, EphB4 (Homo sapiens, UniProt P54760); assay: Ephrin-B2 Fc-induced EphB4 phosphorylation in HUVECs; type: cell-based; conditions: at 50 μM
T2 sequence (P54760 16-987): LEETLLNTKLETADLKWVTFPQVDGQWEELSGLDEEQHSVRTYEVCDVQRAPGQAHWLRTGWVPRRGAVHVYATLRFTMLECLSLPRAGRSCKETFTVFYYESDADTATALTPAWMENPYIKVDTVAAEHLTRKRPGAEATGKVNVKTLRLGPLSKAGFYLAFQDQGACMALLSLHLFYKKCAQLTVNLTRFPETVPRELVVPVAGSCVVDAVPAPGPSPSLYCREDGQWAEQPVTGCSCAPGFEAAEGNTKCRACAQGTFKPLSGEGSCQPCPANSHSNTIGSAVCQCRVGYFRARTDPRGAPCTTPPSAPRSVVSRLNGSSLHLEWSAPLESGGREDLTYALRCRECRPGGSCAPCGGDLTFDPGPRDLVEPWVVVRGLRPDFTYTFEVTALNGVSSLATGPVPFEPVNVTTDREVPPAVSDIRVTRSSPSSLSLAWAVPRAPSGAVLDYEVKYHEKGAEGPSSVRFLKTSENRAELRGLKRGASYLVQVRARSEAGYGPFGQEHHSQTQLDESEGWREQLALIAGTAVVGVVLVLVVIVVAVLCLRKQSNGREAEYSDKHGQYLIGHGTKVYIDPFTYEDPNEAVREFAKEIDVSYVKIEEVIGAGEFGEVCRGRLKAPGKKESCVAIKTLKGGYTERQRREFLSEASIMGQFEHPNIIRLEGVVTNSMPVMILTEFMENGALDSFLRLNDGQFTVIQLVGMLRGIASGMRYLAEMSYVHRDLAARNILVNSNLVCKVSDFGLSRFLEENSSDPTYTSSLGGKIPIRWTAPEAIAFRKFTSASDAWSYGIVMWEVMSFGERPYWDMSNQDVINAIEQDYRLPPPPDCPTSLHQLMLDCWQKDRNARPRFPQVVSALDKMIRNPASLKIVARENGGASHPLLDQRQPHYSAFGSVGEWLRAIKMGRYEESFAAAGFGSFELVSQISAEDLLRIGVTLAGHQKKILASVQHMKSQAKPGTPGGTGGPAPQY
Outline: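 HUVECs were serum-starved 1–2 h and preincubated 15 min with 50 μM test compound (DMSO ≤0.4% final). They were then stimulated 20 min with 0.25 μg/mL ephrin-A1 Fc plus 1.5 μg/mL ephrin-B2 Fc (preclustered with 3-fold anti-Fc), or Fc, with compound present. Lysates were made in modified RIPA with NaF and pervanadate. EphA2 (1 μg antibody) and EphB4 (20 μg antibody) immunoprecipitates were immunoblotted for phosphotyrosine; lysates were probed for receptors and β-actin.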

EphA4 [2] = molecular target: T1, EphA4; assay: ELISA, ephrin-A5 AP binding to immobilized EphA4 Fc
Outline: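 Mouse EphA4 Fc was captured at 1 μg/ml on protein A wells. Ephrin-A5 AP (~0.01 nM for IC50) from HEK293 supernatant was added with test compound for 2 h in TBST and read with p-nitrophenylphosphate, minus Fc-only background. For reversibility, compound was incubated 2 h, washed 30 min, then ephrin-A5 AP added for 1 h. For mode of inhibition, ephrin-A5 AP was titrated per compound concentration and fitted one-site; Ki came from KD/Bmax versus inhibitor regression.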

EphA2 = EphA2 (Mus musculus, UniProt Q03145); assay: ELISA, ephrin-A5 AP binding to immobilized EphA2 Fc; conditions: read-out: IC50 ± SE EphA2 ephrin-A5
Chain of EphA2 (Q03145 26-538): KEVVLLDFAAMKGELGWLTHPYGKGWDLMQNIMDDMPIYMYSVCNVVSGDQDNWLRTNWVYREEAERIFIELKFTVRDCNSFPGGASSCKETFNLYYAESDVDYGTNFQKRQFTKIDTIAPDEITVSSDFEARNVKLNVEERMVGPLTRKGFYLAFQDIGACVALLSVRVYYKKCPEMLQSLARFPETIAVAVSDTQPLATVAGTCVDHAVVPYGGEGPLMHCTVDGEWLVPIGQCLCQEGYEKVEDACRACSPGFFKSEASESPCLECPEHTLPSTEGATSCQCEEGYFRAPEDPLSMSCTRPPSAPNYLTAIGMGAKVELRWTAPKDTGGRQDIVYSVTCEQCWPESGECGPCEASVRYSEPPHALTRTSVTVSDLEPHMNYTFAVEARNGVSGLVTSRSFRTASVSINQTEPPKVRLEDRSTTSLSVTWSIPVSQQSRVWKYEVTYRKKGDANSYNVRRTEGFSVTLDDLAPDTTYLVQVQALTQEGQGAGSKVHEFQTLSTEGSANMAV

T1 sequence (Q03137 20-547 limits assumed): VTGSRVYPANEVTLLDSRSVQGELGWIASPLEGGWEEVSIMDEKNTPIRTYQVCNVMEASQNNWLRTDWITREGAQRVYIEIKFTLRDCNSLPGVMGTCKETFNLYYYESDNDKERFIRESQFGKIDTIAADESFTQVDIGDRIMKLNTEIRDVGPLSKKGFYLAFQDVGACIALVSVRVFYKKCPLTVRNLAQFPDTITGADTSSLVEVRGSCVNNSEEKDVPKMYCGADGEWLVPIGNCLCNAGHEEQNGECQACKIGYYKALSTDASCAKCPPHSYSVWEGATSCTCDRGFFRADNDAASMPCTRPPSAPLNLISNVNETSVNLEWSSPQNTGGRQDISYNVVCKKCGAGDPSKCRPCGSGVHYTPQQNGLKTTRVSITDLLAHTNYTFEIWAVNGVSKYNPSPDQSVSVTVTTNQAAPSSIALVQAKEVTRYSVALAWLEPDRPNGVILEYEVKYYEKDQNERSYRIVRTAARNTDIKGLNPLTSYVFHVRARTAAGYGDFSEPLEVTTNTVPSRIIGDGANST

## O=C(Oc1cc(O)cc2c1C[C@@H](OC(=O)c1cc(O)c(O)c(O)c1)[C@@H](c1cc(O)c(O)c(O)c1)O2)c1cc(O)c(O)c(O)c1 [epigallocatechin-3,5-digallate]
EphA4 [1]; read-out: IC50 ± SE EphA4 KYL
  IC50: 1.5 ± 0.13 µM
EphA4 [1]; screen, compounds at 10 μM
  (% Inhib.) EphA4 KYL: 58%
EphB6
  IC50: < 10 µM
EphB2
  inhibition of EphB2 phosphorylation: at higher concentrations
EphA3
  IC50: < 10 µM
EphB4
  EphB4 phosphorylation in HUVECs: strongly inhibits
EphA4 [2]; compound washed out before adding ephrin-A5 AP
  reversibility of inhibition of EphA4-ephrin-A5 binding: reversible
EphA4 [2]; read-out: IC50, inhibition of EphA4-ephrin-A5 binding (text)
  IC50: 8 µM
EphA4 [2]; read-out: IC50, inhibition of EphA4-ephrin-A5 binding (text), listed as Epigallocatechin-3,5-digallate
  IC50: < 10 µM
EphA4 [2]; read-out: IC50 ± SE EphA4 ephrin-A5
  IC50: 7.4 ± 1.8 µM
EphA4 [2]; similar Bmax, increasing KD
  mode of inhibition of ephrin-A5 binding to EphA4: competitive inhibitors
EphA2
  IC50: 40 ± 3.8 µM
